According to ChEMBL document CHEMBL5649170, “Sustained microglial depletion with CSF1R inhibitor impairs parenchymal plaque development in an Alzheimer's disease model” (Nat Commun, 2019):
Active and inactive are the calls of the source. The rule behind the calls is not given here.

Legend:
Mus musculus [1] = assay: Antialzheimer activity in 5XFAD mouse assessed as appearance of CAA in […] cortex at 600 ppm administered as rodent chow starting from 1.5 months and measured after 5 months by immunolabeling based confocal microscopic analysis; assay type: functional, organism-based; conditions: route po, time 3.5 months
Method in brief: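 5xFAD mice fed PLX3397 at 600 ppm in AIN-76A chow from 1.5 to 5 months of age; brain sections stained with Thio-S and immunolabeled for IBA1, imaged by confocal microscopy for vascular Thio-S deposits.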

Mus musculus [2] = assay: Antialzheimer activity in 5XFAD mouse assessed as number of This-S positive cells per FOV in somatosensory cortex at 1200 ppm administered as rodent chow starting from 1.5 months to 4 months followed by compound removal and measured after 1 months by immunolabelling based confocal microscopic analysis (reference value: 34 to 79); assay type: functional; conditions: route po, time 2.5 months, 1825 h
Method in brief: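 For the repopulation paradigm, 5xFAD mice ate 1200 ppm PLX5622 chow from 1.5 to 4 months of age. Inhibitor chow was then withdrawn, and brains were examined one month later. Sections were stained with Thio-S and immunolabeled for IBA1, then analysed by confocal microscopy in cortical regions.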

[3] = target: Protein kinase C beta type (Homo sapiens, UniProt P05771); assay: Inhibition of PRKCB1 (unknown origin)
[4] = Effect on ccl6 gene expression in 5XFAD mouse cortex at 1200 ppm administered as rodent chow starting from 1.5 months and measured after 7 months by RNA-Seq analysis (reference value: 4.103 to 8.161 RPKM); assay type: functional; conditions: route po, time 5.5 months, 4015 h
[5] = Effect on C1qa gene expression in 5XFAD mouse cortex at 1200 ppm administered as rodent chow starting from 1.5 months and measured after 7 months by RNA-Seq analysis (reference value: 31.609 to 64.988 RPKM); assay type: functional; conditions: route po, time 5.5 months, 4015 h
Method in brief: (§1)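 WT and 5xFAD mice were treated with 1200 ppm PLX5622 chow or control chow from 1.5 to 7 months of age. Brains were microdissected into cortex, hippocampus and thalamus, and RNA was extracted from tissue powder. Whole-transcriptome RNA-Seq libraries were sequenced, with n = 4 per group per region (48 samples).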

[6] = target: MAP kinase-activated protein kinase 2 (Homo sapiens, UniProt P49137); assay: Inhibition of MAPKAPK2 (unknown origin)
[7] = target: Serine/threonine-protein kinase N1 (Homo sapiens, UniProt Q16512); assay: Inhibition of PKN1 (unknown origin)
[8] = Effect on Siglech gene expression in 5XFAD mouse thalamus at 1200 ppm administered as rodent chow starting from 1.5 months and measured after 7 months by RNA-Seq analysis (reference value: 4.466 to 6.336 RPKM); assay type: functional; conditions: route po, time 5.5 months, 4015 h
[9] = target: Megakaryocyte-associated tyrosine-protein kinase (Homo sapiens, UniProt P42679); assay: Inhibition of MATK (unknown origin)
[10] = target: cAMP-dependent protein kinase catalytic subunit PRKX (Homo sapiens, UniProt P51817); assay: Inhibition of PRKX (unknown origin)
Mus musculus [11] = assay: Antialzheimer activity in wildtype mouse assessed as number of Iba positive cells per FOV in […] cortex at 1200 ppm administered as rodent chow starting from 1.5 months and measured after 7 months (reference value: 322 to 632); assay type: functional; conditions: route po, time 5.5 months, 4015 h
[12] = target: Dual specificity tyrosine-phosphorylation-regulated kinase 3 (Homo sapiens, UniProt O43781); assay: Inhibition of DYRK3 (unknown origin)
Ephrin type-B receptor 3 = Ephrin type-B receptor 3 (Homo sapiens, UniProt P54753); assay: Inhibition of EPHB3 (unknown origin)
[13] = Half-life in male rat at 1.13 mg/kg, iv administered as single dose; assay type: ADME, organism-based; conditions: in vivo
[14] = Effect on Spi1 gene expression in 5XFAD mouse hippocampus at 1200 ppm administered as rodent chow starting from 1.5 months and measured after 7 months by RNA-Seq analysis (reference value: 2.582 to 3.674 RPKM); assay type: functional; conditions: route po, time 5.5 months, 4015 h
Mus musculus [15] = assay: Antialzheimer activity in 5XFAD mouse assessed as number of S100bteta positive cells per FOV in […] cortex at 1200 ppm administered as rodent chow for 10 to 24 weeks by immunolabelling based confocal microscopic analysis (reference value: 320 to 427); assay type: functional; conditions: route po, time 10-24 weeks
[16] = Toxicity in wildtype mouse assessed as time to locate platform at 1200 ppm administered as rodent chow for 10 to 24 weeks by Morris water maze test (reference value: 3.195 to 56.218 sec); conditions: in vivo, po, time 10-24 weeks
Mus musculus [17] = assay: Antialzheimer activity in 5XFAD mouse assessed as average plaque volume in thalamus at 1200 ppm administered as rodent chow starting from 1.5 months and measured after 7 months by Thio-S staining based confocal microscopic analysis (reference value: 2442.562 to 3332.739 microm3); assay type: functional; conditions: route po, time 5.5 months, 4015 h
[18] = Effect on Clec7a gene expression in 5XFAD mouse hippocampus at 1200 ppm administered as rodent chow starting from 1.5 months and measured after 7 months by RNA-Seq analysis (reference value: 4.246 to 7.511 RPKM); assay type: functional; conditions: route po, time 5.5 months, 4015 h; method in brief: as §1
[19] = target: Tyrosine-protein kinase HCK (Homo sapiens, UniProt P08631); assay: Inhibition of HCK (unknown origin)
[20] = Effect on Clec7a gene expression in 5XFAD mouse thalamus at 1200 ppm administered as rodent chow starting from 1.5 months and measured after 7 months by RNA-Seq analysis (reference value: 3.412 to 4.381 RPKM); assay type: functional; conditions: route po, time 5.5 months, 4015 h; method in brief: as §1
SRSF protein kinase 1 = SRSF protein kinase 1 (Homo sapiens, UniProt Q96SB4); assay: Inhibition of SRPK1 (unknown origin)
[21] = Effect on C1qa gene expression in 5XFAD mouse hippocampus at 1200 ppm administered as rodent chow starting from 1.5 months and measured after 7 months by RNA-Seq analysis (reference value: 61.868 to 70.581 RPKM); assay type: functional; conditions: route po, time 5.5 months, 4015 h; method in brief: as §1
[22] = Effect on St8sia5 gene expression in wildtype mouse hippocampus assessed as percent change in Reads Per kilo base per Million mapped reads at 1200 ppm administered as rodent chow starting from 1.5 months and measured after 7 months by RNA-Seq analysis (reference value: 83.570 to 112.150 %); assay type: functional; conditions: route po, time 5.5 months, 4015 h
Mus musculus [23] = assay: Antialzheimer activity in 5XFAD mouse assessed as average plaque volume in somatosensory cortex at 1200 ppm administered as rodent chow starting from 1.5 months and measured after 7 months by Thio-S staining based confocal microscopic analysis (reference value: 711.144 to 2878.724 microm3); assay type: functional; conditions: route po, time 5.5 months, 4015 h
[24] = Effect on Csf1r RPKM gene expression in wild type mouse thalamus at 1200 ppm administered as rodent chow starting from 1.5 months and measured after 7 months by RNA-Seq analysis (reference value: 19.596 to 21.371 RPKM); assay type: functional; conditions: route po, time 5.5 months, 4015 h
[25] = Effect on C1qa gene expression in wild type mouse thalamus at 1200 ppm administered as rodent chow starting from 1.5 months and measured after 7 months by RNA-Seq analysis (reference value: 19.070 to 32.518); assay type: functional; conditions: route po, time 5.5 months, 4015 h; method in brief: as §1
[26] = target: Proto-oncogene tyrosine-protein kinase Src (Homo sapiens, UniProt P12931); assay: Inhibition of SRC (unknown origin)
[27] = target: Leucine-rich repeat serine/threonine-protein kinase 2 (Homo sapiens, UniProt Q5S007); assay: Inhibition of LRRK2 (unknown origin)
[28] = target: G protein-coupled receptor kinase 6 (Homo sapiens, UniProt P43250); assay: Inhibition of GRK6 (unknown origin)

Sequence of Protein kinase C beta type (P05771 whole entry): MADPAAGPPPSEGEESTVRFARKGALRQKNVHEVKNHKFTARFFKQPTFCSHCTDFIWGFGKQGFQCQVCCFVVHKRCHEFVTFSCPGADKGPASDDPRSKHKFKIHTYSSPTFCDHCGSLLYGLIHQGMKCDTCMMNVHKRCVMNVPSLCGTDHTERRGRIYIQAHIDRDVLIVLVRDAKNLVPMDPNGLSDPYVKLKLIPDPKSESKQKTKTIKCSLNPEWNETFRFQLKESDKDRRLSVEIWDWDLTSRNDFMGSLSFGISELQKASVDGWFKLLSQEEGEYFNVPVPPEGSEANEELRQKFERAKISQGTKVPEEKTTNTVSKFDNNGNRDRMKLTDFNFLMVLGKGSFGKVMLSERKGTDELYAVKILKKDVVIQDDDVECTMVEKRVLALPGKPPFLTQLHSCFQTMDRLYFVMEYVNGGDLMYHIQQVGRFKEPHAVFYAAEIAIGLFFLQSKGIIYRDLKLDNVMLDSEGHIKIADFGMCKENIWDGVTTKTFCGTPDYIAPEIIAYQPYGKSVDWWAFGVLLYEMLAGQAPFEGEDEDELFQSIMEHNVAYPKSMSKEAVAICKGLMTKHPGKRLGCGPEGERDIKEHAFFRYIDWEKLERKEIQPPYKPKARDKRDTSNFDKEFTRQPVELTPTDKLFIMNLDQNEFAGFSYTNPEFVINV
Sequence of Tyrosine-protein kinase HCK (P08631 whole entry): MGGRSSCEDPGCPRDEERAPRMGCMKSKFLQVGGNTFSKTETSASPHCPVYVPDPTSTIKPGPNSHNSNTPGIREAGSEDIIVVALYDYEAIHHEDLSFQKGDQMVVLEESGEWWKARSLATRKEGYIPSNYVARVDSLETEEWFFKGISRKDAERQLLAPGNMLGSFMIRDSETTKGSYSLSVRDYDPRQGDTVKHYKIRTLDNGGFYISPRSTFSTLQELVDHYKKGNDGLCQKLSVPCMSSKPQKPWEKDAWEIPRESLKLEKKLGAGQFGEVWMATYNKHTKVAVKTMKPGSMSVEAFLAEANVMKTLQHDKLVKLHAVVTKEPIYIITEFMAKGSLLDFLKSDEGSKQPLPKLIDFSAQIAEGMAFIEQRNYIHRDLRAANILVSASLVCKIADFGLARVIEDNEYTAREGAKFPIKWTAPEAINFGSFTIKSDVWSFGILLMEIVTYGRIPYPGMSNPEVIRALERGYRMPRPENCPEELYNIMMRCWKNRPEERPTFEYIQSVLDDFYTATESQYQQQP
Sequence of cAMP-dependent protein kinase catalytic subunit PRKX (P51817 whole entry): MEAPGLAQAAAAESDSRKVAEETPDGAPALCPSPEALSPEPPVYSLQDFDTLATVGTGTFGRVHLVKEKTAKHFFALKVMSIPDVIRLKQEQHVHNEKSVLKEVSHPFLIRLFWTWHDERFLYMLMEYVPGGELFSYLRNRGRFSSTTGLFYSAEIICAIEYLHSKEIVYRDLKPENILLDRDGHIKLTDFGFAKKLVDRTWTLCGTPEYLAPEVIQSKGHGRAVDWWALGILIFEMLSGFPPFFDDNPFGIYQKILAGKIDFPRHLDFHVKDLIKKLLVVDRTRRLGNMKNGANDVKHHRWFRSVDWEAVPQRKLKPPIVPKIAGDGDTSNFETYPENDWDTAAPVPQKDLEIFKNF
Sequence of Leucine-rich repeat serine/threonine-protein kinase 2 (Q5S007 whole entry): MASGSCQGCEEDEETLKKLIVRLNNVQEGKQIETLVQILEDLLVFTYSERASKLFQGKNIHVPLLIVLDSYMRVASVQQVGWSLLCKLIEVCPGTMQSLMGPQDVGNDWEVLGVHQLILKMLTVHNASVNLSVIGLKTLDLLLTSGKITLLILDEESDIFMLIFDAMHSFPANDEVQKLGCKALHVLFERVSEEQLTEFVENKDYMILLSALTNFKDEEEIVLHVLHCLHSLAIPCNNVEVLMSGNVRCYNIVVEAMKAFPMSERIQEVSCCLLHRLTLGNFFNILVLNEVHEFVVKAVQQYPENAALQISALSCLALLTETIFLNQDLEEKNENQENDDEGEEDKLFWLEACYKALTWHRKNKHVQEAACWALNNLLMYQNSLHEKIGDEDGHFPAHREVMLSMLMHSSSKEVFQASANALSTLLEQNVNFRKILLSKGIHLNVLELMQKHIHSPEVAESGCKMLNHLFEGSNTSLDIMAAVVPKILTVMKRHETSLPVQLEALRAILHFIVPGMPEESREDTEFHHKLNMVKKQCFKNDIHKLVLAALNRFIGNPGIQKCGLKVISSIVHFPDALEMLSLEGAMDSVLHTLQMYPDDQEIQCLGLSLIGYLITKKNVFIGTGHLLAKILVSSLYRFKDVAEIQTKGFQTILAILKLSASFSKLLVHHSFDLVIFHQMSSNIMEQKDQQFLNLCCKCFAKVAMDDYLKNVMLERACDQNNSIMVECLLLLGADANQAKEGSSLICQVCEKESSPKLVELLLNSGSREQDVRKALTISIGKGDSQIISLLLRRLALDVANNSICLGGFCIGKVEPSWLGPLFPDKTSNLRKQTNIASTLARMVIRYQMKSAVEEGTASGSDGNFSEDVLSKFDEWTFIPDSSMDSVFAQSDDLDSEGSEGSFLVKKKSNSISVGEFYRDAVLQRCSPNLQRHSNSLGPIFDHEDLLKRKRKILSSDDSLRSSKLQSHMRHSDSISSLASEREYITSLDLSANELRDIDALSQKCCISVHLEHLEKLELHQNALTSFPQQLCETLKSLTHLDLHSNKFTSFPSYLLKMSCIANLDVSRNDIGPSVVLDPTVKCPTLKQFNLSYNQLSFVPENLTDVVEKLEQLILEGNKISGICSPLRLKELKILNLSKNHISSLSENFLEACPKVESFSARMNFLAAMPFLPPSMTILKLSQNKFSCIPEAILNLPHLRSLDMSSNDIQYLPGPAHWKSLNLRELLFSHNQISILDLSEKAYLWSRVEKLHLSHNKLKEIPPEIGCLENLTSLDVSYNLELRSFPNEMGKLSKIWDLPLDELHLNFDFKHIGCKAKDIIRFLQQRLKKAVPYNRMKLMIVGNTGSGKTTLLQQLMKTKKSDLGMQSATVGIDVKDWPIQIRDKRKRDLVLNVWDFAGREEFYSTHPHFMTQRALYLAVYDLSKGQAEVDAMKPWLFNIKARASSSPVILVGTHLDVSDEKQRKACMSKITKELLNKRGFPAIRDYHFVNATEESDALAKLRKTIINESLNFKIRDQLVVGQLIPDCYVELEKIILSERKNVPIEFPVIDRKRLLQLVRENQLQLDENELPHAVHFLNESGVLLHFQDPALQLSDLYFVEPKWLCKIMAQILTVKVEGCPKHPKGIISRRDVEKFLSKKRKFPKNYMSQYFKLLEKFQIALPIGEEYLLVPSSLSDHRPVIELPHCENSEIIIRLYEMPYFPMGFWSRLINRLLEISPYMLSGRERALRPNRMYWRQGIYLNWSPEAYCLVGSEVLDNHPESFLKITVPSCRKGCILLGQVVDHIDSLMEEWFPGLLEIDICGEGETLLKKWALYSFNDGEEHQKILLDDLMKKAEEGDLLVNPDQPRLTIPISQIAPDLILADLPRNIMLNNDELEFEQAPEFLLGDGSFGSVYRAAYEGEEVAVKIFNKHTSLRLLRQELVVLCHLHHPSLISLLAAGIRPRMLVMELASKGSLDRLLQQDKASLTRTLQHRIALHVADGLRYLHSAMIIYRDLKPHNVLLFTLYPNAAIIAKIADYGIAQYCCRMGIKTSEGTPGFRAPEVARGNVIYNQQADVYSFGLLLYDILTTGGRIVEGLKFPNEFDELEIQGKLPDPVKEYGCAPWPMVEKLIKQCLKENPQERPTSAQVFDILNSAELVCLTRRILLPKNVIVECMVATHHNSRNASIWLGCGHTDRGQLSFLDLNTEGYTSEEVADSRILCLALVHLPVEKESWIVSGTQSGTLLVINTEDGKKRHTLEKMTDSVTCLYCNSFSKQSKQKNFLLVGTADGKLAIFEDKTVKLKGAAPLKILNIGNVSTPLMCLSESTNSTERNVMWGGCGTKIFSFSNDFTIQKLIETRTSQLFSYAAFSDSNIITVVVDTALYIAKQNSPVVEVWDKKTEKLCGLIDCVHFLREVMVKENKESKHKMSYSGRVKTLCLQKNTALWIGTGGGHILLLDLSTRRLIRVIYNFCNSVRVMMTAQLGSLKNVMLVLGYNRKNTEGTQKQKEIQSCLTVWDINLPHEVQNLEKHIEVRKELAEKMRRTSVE
Sequence of Ephrin type-B receptor 3 (P54753 whole entry): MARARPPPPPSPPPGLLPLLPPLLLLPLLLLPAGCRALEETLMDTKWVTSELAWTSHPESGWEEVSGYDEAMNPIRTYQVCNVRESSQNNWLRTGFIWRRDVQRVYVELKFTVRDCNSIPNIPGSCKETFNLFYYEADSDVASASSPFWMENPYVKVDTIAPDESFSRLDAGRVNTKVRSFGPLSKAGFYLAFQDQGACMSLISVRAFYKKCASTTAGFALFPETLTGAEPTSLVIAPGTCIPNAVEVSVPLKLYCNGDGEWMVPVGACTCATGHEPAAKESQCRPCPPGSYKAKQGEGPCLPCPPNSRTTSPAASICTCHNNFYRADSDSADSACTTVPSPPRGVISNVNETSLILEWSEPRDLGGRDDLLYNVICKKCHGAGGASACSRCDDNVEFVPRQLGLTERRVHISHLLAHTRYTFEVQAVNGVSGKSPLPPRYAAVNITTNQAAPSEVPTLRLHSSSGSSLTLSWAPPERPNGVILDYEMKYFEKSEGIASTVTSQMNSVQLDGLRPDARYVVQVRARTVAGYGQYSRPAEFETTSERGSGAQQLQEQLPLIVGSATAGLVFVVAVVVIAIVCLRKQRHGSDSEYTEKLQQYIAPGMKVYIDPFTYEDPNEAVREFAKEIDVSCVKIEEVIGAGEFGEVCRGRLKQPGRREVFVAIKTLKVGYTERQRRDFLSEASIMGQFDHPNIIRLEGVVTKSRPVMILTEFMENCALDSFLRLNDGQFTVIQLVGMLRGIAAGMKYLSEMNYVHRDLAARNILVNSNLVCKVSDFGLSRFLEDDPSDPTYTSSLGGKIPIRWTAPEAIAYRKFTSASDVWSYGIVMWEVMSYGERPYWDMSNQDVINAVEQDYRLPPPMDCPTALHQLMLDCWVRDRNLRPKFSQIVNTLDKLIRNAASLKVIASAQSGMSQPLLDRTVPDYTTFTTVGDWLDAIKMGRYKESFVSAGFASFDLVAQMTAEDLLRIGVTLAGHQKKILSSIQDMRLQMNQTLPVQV

## FC(F)(F)c1ccc(CNc2ccc(Cc3c[nH]c4ncc(Cl)cc34)cn2)cn1 [PEXIDARTINIB]
Mus musculus [1]
  Activity: Active

## COc1ncc(F)cc1CNc1ccc(Cc2c[nH]c3ncc(C)cc23)c(F)n1 [PLX-5622]
Mus musculus [2]
  Activity: 15
[3]
  IC50: > 1000 nM
[4]
  Activity: 0.241 RPKM
[5]
  Activity: 2.8 RPKM
[6]
  IC50: > 1000 nM
[7]
  IC50: > 1000 nM
[8]
  Activity: 0 RPKM
[9]
  IC50: > 1000 nM
[10]
  IC50: > 1000 nM
Mus musculus [11]
  Activity: 0
[12]
  IC50: > 1000 nM
Ephrin type-B receptor 3
  IC50: > 1000 nM
[13]
  half-life: 2.3 h
[14]
  Activity: 0.292 RPKM
Mus musculus [15]
  Activity: 288
[16]
  Time: 6.755 s
Mus musculus [17]
  Activity: 1488.396 um3
[18]
  Activity: 0.239 RPKM
[19]
  IC50: > 1000 nM
[20]
  Activity: 0 RPKM
SRSF protein kinase 1
  IC50: > 1000 nM
[21]
  Activity: 6.689 RPKM
[22]
  Activity: 65.471%
Mus musculus [23]
  Activity: 66.975 um3
[24]
  Activity: 0.064 RPKM
[25]
  Activity: 0 RPKM
[26]
  IC50: > 1000 nM
[27]
  IC50: > 1000 nM
[28]
  IC50: > 1000 nM
